Assay results as given in ChEMBL document CHEMBL2385072, “Development of oleanane-type triterpenes as a new class of HCV entry inhibitors” (J Med Chem, 2013).
pIC50, pKd: −log10 of the molar value. Calls of active or inactive are those of the source. The calls are words filed in the database; no cut-off is given here.

Columns and labels:
Hepatitis C virus [1] = assay: Antiviral activity against pseudo HCV infected in human 293T cells assessed as inhibition of HCV pseudo particles entry after 72 hrs by luciferase reporter gene assay; type: functional, organism-based, Hepacivirus hominis
Procedure, shortened: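 HCVpp (HCV E1/E2 on Env/Vpr-deficient HIV luciferase vector, made in 293T by cotransfection, harvested 72 h) added to 5×10^3 Huh-7 cells/well with compound at final 1 or 5 μM in 1% DMSO; 72 h, 37 °C; luciferase read. Inhibition = 100 − % of DMSO control after uninfected-well background subtraction; VSVpp run in parallel; duplicate, ≥3 experiments.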

[2] = test system: Vesicular stomatitis virus; assay: Antiviral activity against pseudo VSV infected in human 293T cells assessed as inhibition of vesicular stromatis G protein pseudo particles entry at 1 uM after 72 hrs by luciferase reporter gene assay; type: functional; details: HEK-293T
HEK-293T = assay: Cytotoxicity against human 293T cells at 50 uM after 48 hrs by Alamar Blue assay; type: cell-based
Procedure, shortened: (§1)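 alamarBlue viability assay in HepG2, HeLa and 293T cells, compound up to 50 μM.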

HeLa = assay: Cytotoxicity against human HeLa cells at 50 uM after 48 hrs by Alamar Blue assay; type: cell-based; procedure, shortened: as §1
Hepatitis C virus [3] = assay: Ratio of echinocystic acid IC50 to compound IC50 for pseudo HCV infected in human 293T cells assessed as inhibition of HCV pseudo particles entry after 72 hrs by luciferase reporter gene assay; type: functional, Hepacivirus hominis
Procedure, shortened: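 HCVpp luciferase entry assay in Huh-7 cells, 72 h at 37 °C. Six-point curves at tenfold steps, 1 nM–100 μM or 0.5 nM–50 μM. Each concentration in triplicate, mean and SD.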

Hepatitis C virus [4] = assay: Antiviral activity against pseudo HCV infected in human 293T cells assessed as inhibition of HCV pseudo particles entry at 5 uM after 72 hrs by luciferase reporter gene assay; type: functional, Hepacivirus hominis; details: HEK-293T
[5] = test system: Vesicular stomatitis virus; assay: Antiviral activity against pseudo VSV infected in human 293T cells assessed as inhibition of vesicular stromatis G protein pseudo particles entry at 5 uM after 72 hrs by luciferase reporter gene assay; type: functional; details: HEK-293T
Hepatitis C virus [6] = assay: Antiviral activity against pseudo HCV infected in human 293T cells assessed as inhibition of HCV pseudo particles entry at 1 uM after 72 hrs by luciferase reporter gene assay; type: functional, Hepacivirus hominis; details: HEK-293T
HepG2 = assay: Cytotoxicity against human HepG2 cells at 50 uM after 48 hrs by Alamar Blue assay; type: cell-based; details: hepg2, 48 h; procedure, shortened: as §1
CD81 antigen = molecular target: T1, CD81 antigen (Homo sapiens, UniProt P60033); assay: Binding affinity to CD81 (unknown origin)
T1 sequence (P60033 whole entry): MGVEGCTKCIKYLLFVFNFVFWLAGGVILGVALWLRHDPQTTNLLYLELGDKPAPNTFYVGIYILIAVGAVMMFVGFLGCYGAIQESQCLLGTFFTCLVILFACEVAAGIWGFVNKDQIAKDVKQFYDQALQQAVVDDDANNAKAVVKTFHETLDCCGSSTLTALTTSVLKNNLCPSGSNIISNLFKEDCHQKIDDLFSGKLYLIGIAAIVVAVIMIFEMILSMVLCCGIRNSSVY
Procedure, shortened: (§2)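 BIAcore: E2 immobilized on a streptavidin sensor via SA–biotin and exposed to CD81 at 40.9–654.5 nM to fit K_D. CD81 was also tested together with compound.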

[7] = Hemolytic activity against rabbit RBC after 60 mins by spectrophotometry; type: ADME, cell-based, Oryctolagus cuniculus, Erythrocyte
Procedure, shortened: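 2% rabbit erythrocytes in 130 mM NaCl, 20 mM Tris-HCl pH 7.4 incubated with serially diluted compounds for 60 min at 37 °C. Hemolysis read as absorbance at 540 nm.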

[8] = Inhibition of HCV envelope protein E2 protein interaction with CD81 receptor (unknown origin) by BIAcore assay; design: species or system Hepacivirus hominis; procedure, shortened: as §2
Hepatitis C virus [9] = assay: Antiviral activity against pseudo HCV infected in human Huh7 cells assessed as inhibition of HCV pseudo particles entry at 10 uM incubated for 3 hrs prior to compound addition measured after 72 hrs; type: functional, organism-based; details: Hepacivirus hominis, Huh-7
Procedure, shortened: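 Post-binding/pre-entry: Huh7 cells incubated with HCVpp at 4 °C for 3 h, washed, then treated with 10 μM compound at 37 °C for 72 h. Normalized to 0.5% DMSO. CD81 antibody 5 nM as control.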

Hepatitis C virus [10] = assay: Antiviral activity against pseudo HCV infected in human Huh7 cells at 10 uM after 72 hrs; type: functional, organism-based; details: Hepacivirus hominis, Huh-7
Procedure, shortened: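 Post-entry: Huh7 cells infected with HCVpp at 37 °C for 6 h, washed, then treated with 10 μM compound at 37 °C for 72 h. Normalized to 0.5% DMSO. CD81 antibody 5 nM as control.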

Hepatitis C virus [11] = assay: Antiviral activity against pseudo HCV infected in human Huh7 cells assessed as inhibition of HCV pseudo particles entry at 10 uM incubated for 3 hrs; type: functional, organism-based; details: Hepacivirus hominis, Huh-7
Procedure, shortened: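 Prebinding: Huh7 cells exposed to HCVpp plus 10 μM compound at 4 °C for 3 h, washed free of virus and compound, then cultured 72 h at 37 °C. Normalized to 0.5% DMSO. CD81 antibody 5 nM as control.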

Hepatitis C virus [12] = assay: Antiviral activity against pseudo HCV infected in human 293T cells assessed as inhibition of HCV pseudo particles entry at 10 uM after 72 hrs by luciferase reporter gene assay; type: functional, Hepacivirus hominis; details: HEK-293T
Hepatitis C virus [13] = assay: Antiviral activity against pseudo HCV infected in human Huh7 cells assessed as inhibition of HCV pseudo particles entry at 10 uM incubated for 3 hrs prior to virus addition measured after 72 hrs; type: functional, organism-based; details: Hepacivirus hominis, Huh-7
Procedure, shortened: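 Pretreatment: Huh7 cells exposed to 10 μM compound for 3 h at 37 °C, washed, then infected with HCVpp for 72 h at 37 °C. Normalized to 0.5% DMSO. CD81 antibody 5 nM as control.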

Hepacivirus hominis [14] = assay: Binding affinity to HCV envelope protein E2 protein by pull down assay
Procedure, shortened: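 Biotin-labelled probe incubated with lysate of HCVpp-packaging cells and captured on streptavidin agarose. Free biotin and unlabelled compound served as parallel probes. For competition, excess free compound was added to the lysate. Bound E2 was detected.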

Hepacivirus hominis [15] = assay: Binding affinity to HCV envelope protein E2 protein by SPR method
Procedure, shortened: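 E2 loaded on streptavidin-coated biosensors and exposed to compound at 3.125–100 μM to obtain binding curves and K_D. Competition was also tested as E2 binding to a biotin-labelled compound chip in the presence of free compound at varied doses.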

Hepatitis C virus [16] = assay: Antiviral activity against pseudo HCV infected in human Huh7 cells assessed as inhibition of HCV pseudo particles entry at 10 uM after 72 hrs; type: functional, organism-based; details: Hepacivirus hominis, Huh-7
Procedure, shortened: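 Co-treatment: Huh7 cells infected with HCVpp (or VSVpp) with 10 μM compound present throughout, 72 h at 37 °C. Normalized to 0.5% DMSO (final). CD81 antibody (5 nM) was the positive control and an unrelated compound the negative control. Luciferase read-out.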

Compound: CC(=O)OC[C@H]1O[C@@H](O[C@H]2[C@H](OC(C)=O)[C@@H](OC(C)=O)[C@H](OC(=O)[C@]34CCC(C)(C)C[C@H]3C3=CC[C@@H]5[C@@]6(C)CC[C@H](O)C(C)(C)[C@@H]6CC[C@@]5(C)[C@]3(C)C[C@H]4O)O[C@@H]2COC(C)=O)[C@H](OC(C)=O)[C@@H](OC(C)=O)[C@H]1OC(C)=O
- pIC50 (Hepatitis C virus [1]): 6.52
- inhibition at 1 µM [2]: 11.2%
- Activity (HEK-293T): Non-toxic
- Activity (HeLa): Non-toxic
- Ratio IC50 (Hepatitis C virus [3]): 5
- inhibition at 5 µM (Hepatitis C virus [4]): 88.6%
- inhibition at 5 µM [5]: 14.9%
- inhibition at 1 µM (Hepatitis C virus [6]): 80.4%
- Activity (HepG2): Non-toxic

Compound: CC1(C)CC[C@]2(C(=O)O)[C@H](O)C[C@]3(C)C(=CC[C@@H]4[C@@]5(C)CC[C@H](O)C(C)(C)[C@@H]5CC[C@]43C)[C@@H]2C1 [ECHINOCYSTIC ACID]
- Activity (HEK-293T): Non-toxic
- Activity (HeLa): Non-toxic
- pKd (CD81 antigen): 7.68
- Activity (HepG2): Non-toxic
- HC50 at 1 h ([7]; rabbit red blood cells, read-out: CC50): 15 µM

Compound: CC1(C)CC[C@]2(C(=O)O)[C@H](O)C[C@]3(C)C(=CC[C@@H]4[C@@]5(C)CC[C@H](O)C(C)(C)[C@@H]5CC[C@]43C)[C@H]2C1 [ECHINOCYSTIC ACID]
- pKd [8]: 4.62
- pIC50 (Hepatitis C virus [1]): 5.85
- inhibition (Hepatitis C virus [9]): Active
- Activity (Hepatitis C virus [10]): inactive
- inhibition at 1 µM [2]: 7.2%
- inhibition (Hepatitis C virus [11]): Active
- inhibition at 5 µM (Hepatitis C virus [4]): 77.7%
- inhibition at 10 µM (Hepatitis C virus [12]): 90%
- inhibition at 5 µM [5]: 9%
- inhibition (Hepatitis C virus [13]): Active
- inhibition at 1 µM (Hepatitis C virus [6]): 27.5%
- Activity (Hepacivirus hominis [14]): Active
- Activity (Hepacivirus hominis [15]): Dose-dependent effect
- inhibition (Hepatitis C virus [16]): Active

Compound: CC1(C)CC[C@]2(C(=O)NCc3cn(CCCn4cc(CNC(=O)[C@]56CCC(C)(C)C[C@H]5C5=CC[C@@H]7[C@@]8(C)CC[C@H](O)C(C)(C)[C@@H]8CC[C@@]7(C)[C@]5(C)C[C@H]6O)nn4)nn3)[C@H](O)C[C@]3(C)C(=CC[C@@H]4[C@@]5(C)CC[C@H](O)C(C)(C)[C@@H]5CC[C@]43C)[C@@H]2C1
- pIC50 (Hepatitis C virus [1]): 8.00
- inhibition at 1 µM [2]: 16.5%
- Activity (HEK-293T): Non-toxic
- Activity (HeLa): Non-toxic
- Ratio IC50 (Hepatitis C virus [3]): 200
- inhibition at 5 µM (Hepatitis C virus [4]): 89%
- inhibition at 5 µM [5]: 11.9%
- inhibition at 1 µM (Hepatitis C virus [6]): 86.3%
- Activity (HepG2): Non-toxic

Compound: CC1(C(=O)O)CC[C@]2(C)CC[C@]3(C)C(=CC(=O)[C@@H]4[C@@]5(C)CC[C@H](O)C(C)(C)[C@@H]5CC[C@]43C)[C@@H]2C1 (single isomer, unassigned) [ENOXOLONE]
- inhibition at 10 µM (Hepatitis C virus [12]): 5%

Compound: CC1(C)CC[C@]2(C(=O)O)CC[C@]3(C)C(=CC[C@@H]4[C@@]5(C)CC[C@H](O)C(C)(C)[C@@H]5CC[C@]43C)[C@@H]2C1 [OLEANOLIC_ACID]
- pIC50 (Hepatitis C virus [1]): 5.00
- inhibition at 10 µM (Hepatitis C virus [12]): 65%
- Activity ([7]; erythrocyte, 1 h): Toxic

Compound: CC1(C)CC[C@]2(C(=O)O)CC[C@]3(C)C(=CC[C@@H]4[C@@]5(C)CC[C@H](O)C(C)(C)[C@@H]5[C@@H](O)C[C@]43C)[C@@H]2C1
- inhibition at 10 µM (Hepatitis C virus [12]): 0%

Compound: CC1(C)CC[C@]2(C(=O)O)CC[C@]3(C)C(=CC[C@@H]4[C@@]5(C)CC[C@H](O)[C@@](C)(CO)[C@@H]5CC[C@]43C)[C@@H]2C1 [HEDERAGENIN]
- inhibition at 10 µM (Hepatitis C virus [12]): 10%

Compound: CC1(C)CC[C@]2(C(=O)O)[C@H](O)C[C@]3(C)C(=CC[C@@H]4[C@@]5(C)CC[C@H](O)[C@@](C)(CO)[C@@H]5CC[C@]43C)[C@@H]2C1
- inhibition at 10 µM (Hepatitis C virus [12]): 20%

Compound: CC1(C)CC[C@]2(C(=O)O)CC[C@]3(C)C(=CC[C@@H]4[C@@]5(C)CCC(=O)C(C)(C)[C@@H]5CC[C@]43C)[C@@H]2C1 [OLEANONIC ACID]
- inhibition at 10 µM (Hepatitis C virus [12]): 0%

Compound: CC1(C)CC[C@]2(C(=O)NCCCC[C@H](N)C(=O)O)CC[C@]3(C)C(=CC[C@@H]4[C@@]5(C)CC[C@H](O)C(C)(C)[C@@H]5CC[C@]43C)[C@@H]2C1
- inhibition at 10 µM (Hepatitis C virus [12]): 60%
